Source: PubChem
Most compounds without a hit are left out; they make up all but 3.7% or so of the library.
hERG protect – shields human hERG channel from block by proarrhythmic agents; Q12809; CHO-hERG, FluxOR thallium flux, dofetilide IC70 present; activation (rescue from dofetilide block), less the hit threshold, % at 10 µM; 310,000 tested, 0.51% active; AID 1511;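 active means activation above the mean of controls blocked by dofetilide plus 5 SD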;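 further: thallium influx through hERG after potassium depolarization seen as dye fluorescence rise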
KCNK9 inh – blocks the human KCNK9 two-pore domain potassium channel; Q9NPC2; HEK293 KCNK9, FluxOR thallium flux fluorescence; hits give low values; B-score at 10 µM; 310,000 tested, 1.2% active; AID 488922;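 active means ratio B-score over 3 SD below the library mean, with starting fluorescence within 5 SD of its mean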;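 further: negative B-score means less thallium flux so channel inhibition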
KCNQ1 block – blocks the human KCNQ1 potassium channel. P51787. CHO-K1 KCNQ1, FluxOR thallium flux fluorescence; hits give high values. B-score at 10 µM. 310,000 tested, 1.3% active. AID 2642;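 active means compounds whose thallium flux B-score, printed positive for inhibition, exceeds three library SD while starting fluorescence stays within three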;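 further: channel opened by potassium depolarization with thallium stimulus after 20 min compound exposure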
Kir21 inh – Kir2.1 (mouse) channel inhibition. AID 1672. B-score at 10 µM. 310,000 tested, 0.85% active. HEK293-Kir2.1, FluxOR thallium flux fluorescence; hits give low values;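 active means fluorescence ratio B-score at or below minus 3 SD of library scores, with starting-brightness B-score within 2 SD, cut at about -4.2 in these data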;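 further: channel flux triggered by added potassium and thallium sulfate stimulus; B-score of peak minus minimum fluorescence over baseline after thallium stimulus; more negative B-score means stronger Kir2.1 block with less thallium influx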
KCNQ1 pot – potentiators or activators of human KCNQ1 potassium channel; 310,000 tested, 0.35% active; B-score at 10 µM; CHO-K1 KCNQ1, thallium flux FluxOR fluorescence; hits give high values;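 active means fluorescence ratio B-score, a plate-corrected score, at least three library SD, with initial intensity B-score within 5 SD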
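assay system = CHO-K1 cells stably expressing KCNQ1 | medium = assay buffer, equal DMSO in all wells | timing = 37 °C overnight plating, 90-min dark dye load, 20-min compound pretreatment | measured by = kinetic FluxOR thallium fluorescence, 10-s 1-Hz baseline, 110-s post-stimulus read | measure = fluorescence change relative to baseline, converted to B score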
KCNK3 inh – human KCNK3 channel inhibition, primary screen. CHO-KCNK3 thallium flux, FluxOR fluorescence; hits give low values. AID 602410. B-score at 10 µM. 340,000 tested, 0.84% active. O14649;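 active means B-score under library mean minus 4 SD, starting fluorescence ratio at most library mean plus 5 SD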;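 further: more negative B-score means stronger inhibition of thallium flux through KCNK3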
KCNK9 inh conf – confirmation of human KCNK9 potassium channel inhibitors; shares compounds with KCNK9 inh; HEK293 KCNK9 cells, FluxOR thallium flux fluorescence; 4,900 tested, 43% active; inhibition, % at 10 µM;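 active means thallium signal inhibited by more than 5 SD of the compound-free buffer control wells, on both duplicate plates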
Kir2-1 spec – tests whether KCNK9 modulators also affect mouse Kir2.1; shares compounds with KCNK9 inh; Kir2.1 cells, FluxOR thallium flux fluorescence; inhibition, % at 10 µM; 4,900 tested, 4% active;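 active means thallium signal drop more than 5 SD beyond the mean of the no-compound control wells, seen in both duplicate plates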;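 further: signal is fluorescence rise after thallium addition divided by baseline fluorescence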
HEK293 Tl ctr – second counter-screen for KCNK9 modulators: effect in non-induced cells; inhibition, % at 10 µM; shares compounds with KCNK9 inh; 4,900 tested, 40% active; non-induced KCNK9-HEK293, FluxOR thallium flux;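 active means thallium signal drop beyond 5 SD of the untreated control mean, on both duplicate plates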
A number is an active result; . = inactive; / = no result given.

SMILES	hERG protect	KCNK9 inh	KCNQ1 block	Kir21 inh	KCNQ1 pot	KCNK3 inh	KCNK9 inh conf	Kir2-1 spec	HEK293 Tl ctr
CC12COC3(C(=O)Nc4ccc5ccccc5c4)CC1CCC32C (stereo not drawn)	.	.	.	.	.	.	.	.	.
COc1cc(/C=N/NS(=O)(=O)c2ccc(C)c([N+](=O)[O-])c2)ccc1O	.	.	.	.	.	.	/	/	/
COC(=O)c1ccc(C(=O)OC)c(NC(=O)COC(=O)CC2CC3CCC2C3)c1 (stereo not drawn)	.	-13	.	.	.	-14	50%	.	29%
CC(C)(C)n1nnnc1C(c1ccc(C(F)(F)F)cc1)N(Cc1ccccc1)Cc1ccco1 (stereo not drawn)	.	-11	6	.	.	.	52%	.	33%
CC(C1CC2CCC1C2)n1c(-c2cccs2)n[nH]c1=S (stereo not drawn)	.	-11	.	.	.	.	54%	.	.
O=C(CN1CCN(c2ccccc2Cl)CC1)NC1CCCc2ccccc21 (stereo not drawn)	.	.	.	.	.	.	.	.	.
COc1cccc(N2CCN(C3CCCC(C)C3)CC2)c1 (stereo not drawn)	.	.	.	.	.	.	/	/	/
COc1ccc(C2=NN(C(=O)c3cccc([N+](=O)[O-])c3)C(c3cccc([N+](=O)[O-])c3)C2)cc1 (stereo not drawn)	.	-13	.	.	.	.	64%	.	35%
CCCCC(=O)Nc1cccc(NC(=O)c2ccc(Br)o2)c1	.	-8.5	.	.	.	.	43%	.	.
CCC1(c2ccccc2)SC(=O)NC1=O (stereo not drawn)	/	/	/	/	/	.	/	/	/
CC(C)CN(CCOc1cccc(N2C(=O)C3=C(CCCC3)C2=O)c1)CC(C)C	.	.	.	.	.	.	.	.	.
Cc1nc(N2CCC(C)CC2)c2nnn(Cc3ccccc3)c2n1	.	.	.	.	.	.	.	.	.
CC(C)C1COC(c2cccn2Cc2ccccc2Cl)=N1 (stereo not drawn)	.	.	.	.	.	.	.	.	30%
O=C(COc1ccc(Cl)cc1Cl)OCC(=O)N1CCCc2ccccc21	.	.	.	.	.	.	/	/	/
Cc1ccc(CSc2nc3ccccc3c(=O)[nH]2)cc1	.	-9	.	.	.	.	.	.	29.0%
O=[N+]([O-])c1ccc2nc(C3CCCCC3)[nH]c2c1	.	.	.	.	.	.	/	/	/
C[n+]1c2n(c3ccccc31)N=C(c1cc(C(C)(C)C)c(O)c(C(C)(C)C)c1)CS2	.	-19	7	-7.8	.	-13	76%	46%	32%
Cc1c(N2C(=O)/C(=C\c3cccc4ccccc34)SC2=S)c(=O)n(-c2ccccc2)n1C	.	.	.	.	.	-9.4	.	.	.
COc1ccccc1NS(=O)(=O)c1cccc(C(=O)NCC(c2ccco2)N(C)C)c1 (stereo not drawn)	.	.	.	.	.	.	/	/	/
COc1ccc(-c2nc(-c3ccc4c(c3)OCO4)[nH]c2-c2ccc(OC)cc2)cc1	.	-9.2	.	.	.	.	65%	.	.
Cc1cccc(-c2onc3ccc(C(=O)/C=C/N(C)C)cc23)c1	.	.	.	.	.	.	.	.	.
Cc1ccc(-c2csc(NC(=O)c3cccc(C)c3)c2C(=O)O)cc1	.	.	.	.	.	.	.	.	.
CCN(CC)c1ccc(/C=N/N2CCOCC2)c(O)c1	.	.	.	.	.	.	/	/	/
CCCn1c(N)c(C(=O)CSc2nnc3ccccn23)c(=O)n(C)c1=O	/	/	/	/	/	.	/	/	/
CC(C)(C)C(=O)/C(C#N)=C/c1cccs1	.	.	.	.	.	.	/	/	/
SMILES	hERG protect	KCNK9 inh	KCNQ1 block	Kir21 inh	KCNQ1 pot	KCNK3 inh	KCNK9 inh conf	Kir2-1 spec	HEK293 Tl ctr
CC(C)c1ccc(/C=C/C(=O)NC(=S)NN2CCOCC2)cc1	.	.	.	.	.	.	/	/	/
COc1ccc(CCNc2oc(COc3ccccc3F)nc2C#N)cc1	.	.	.	.	.	.	/	/	/
O=C(Cc1sc(Nc2ccccc2)nc1-c1ccccc1)NCc1ccccc1	.	-9.2	.	.	.	.	62%	.	31%
COc1ccc2oc(C(=O)N3CCN(c4ncccn4)CC3)c(C)c2c1	.	.	.	.	.	.	/	/	/
C=CCNC(=O)c1ccc(OC)cc1	.	.	.	.	.	.	/	/	/
Cc1ccc(CCc2nnc(SCC(=O)Nc3cccc(Cl)c3)n2-c2ccccc2)o1	.	.	.	.	.	.	.	.	.
O=C(COc1ccccc1Cl)Nc1nnc(S(=O)(=O)N2CCCC2)s1	.	.	.	.	.	.	/	/	/
O=C(CCNS(=O)(=O)c1ccc(Br)cc1)NCCCSc1ccccc1	/	/	/	/	/	.	/	/	/
CNc1nc(-c2ccccc2)[n+](-c2ccc(C)cc2)s1	.	.	.	.	.	.	/	/	/
CC1(C)C=Cc2c(c3c(c4c(=O)c(-c5ccc(O)cc5)coc24)OC(C)(C)CC3)O1	.	-10.5	.	.	.	.	49.5%	.	25.5%
Cc1ccc(-c2nn(C(C)(C)C)c3ncnc(NS(=O)(=O)c4ccc([N+](=O)[O-])cc4)c23)cc1	.	.	.	.	.	.	.	.	.
Cc1ccccc1NC(=S)NCc1ccc2[nH]c3c(c2c1)CCCC3	.	.	.	.	.	.	.	.	.
CCN(CC)c1ccc(/C=N/Nc2cccc(C)c2)c(O)c1	.	.	.	.	.	.	.	.	.
COc1ccc(CSCC(=O)NCCC(C)C)cc1	.	.	.	.	.	.	/	/	/
Cc1oc(-c2ccccc2Cl)nc1Cn1cccc1C1=NC(c2ccccc2)CO1 (stereo not drawn)	.	-13	6	.	.	.	54%	.	52%
S=C(c1cn(Cc2ccc(Br)cc2)c2ccccc12)N1CCOCC1	.	-10	.	.	.	.	34%	.	40%
C=CCN(CC=C)C(=S)NC(=O)/C=C/c1ccc(C)cc1	.	.	.	.	.	.	/	/	/
CCOc1ccccc1NC(=O)CSc1nc2ccccc2nc1N1CCCC1	.	-8.6	6	.	.	.	.	.	.
O=C(NC(=S)Nc1c(Cl)ccc2nsnc12)c1ccco1	.	.	.	.	.	.	/	/	/
COc1ccc(F)cc1C(=O)C1CCCN(Cc2cn(C)c3ccccc23)C1 (stereo not drawn)	.	.	.	.	.	.	.	.	.
